Data taken from PMC3531959 (ChemMedChem, 2012).
Entries after “also recorded” stand apart in the source; their conditions may differ.

Target: Bos taurus Arp2/3 complex (Bos taurus, UniProt A7MB62+P61157)
Assay: Pyrene actin polymerization assay
Format: biochemical
Details: for inhibition of Arp2/3 complex (in words) / increase in IC50 relative to 1: actin polymerization assay; for increase in IC50 relative to 1: compared to 1
Method in brief: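 Bovine Arp2/3 complex from calf thymus, activated by human N-WASp-VCA (residues 428-505, E. coli-expressed). Rabbit muscle actin, 30% pyrene-labelled at […], Mg/EGTA-exchanged. Polymerization started by adding Arp2/3 and VCA; final buffer 10 mM imidazole pH 7.0, 50 mM KCl, 1 mM EGTA, 1 mM MgCl2, 1 mM DTT. Read at ex 365/em 407 nm every 10 s for 45 min. Inhibitor tested up to 200 μM. IC50 from a fit of maximal rate (nM actin s⁻¹) versus concentration.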

| Compound | inhibition of Arp2/3 complex (in words) | IC50 | increase in IC50 relative to 1 | IC50 relative to 2 (higher IC50 than 2) |
| --- | --- | --- | --- | --- |
| Cc1[nH]c2ccccc2c1CCNC(=O)c1cccc(Cl)c1 [Compound 11, 3-chloro-N-(2-(2-methyl-1H-indol-3-yl)ethyl)benzamide] | greatly reduced or no inhibition | – | – | – |
| Cc1[nH]c2ccccc2c1CCNC(=O)c1cccc(Cl)c1F [Compound 8, 3-chloro-2-fluoro-N-(2-(2-methyl-1H-indol-3-yl)ethyl)benzamide] | – | 238 ± 91 µM | 15-20 fold | – |
| Cc1[nH]c2ccccc2c1CCNC(=O)c1ccccc1Cl [Compound 10, 2-chloro-N-(2-(2-methyl-1H-indol-3-yl)ethyl)benzamide] | greatly reduced or no inhibition; also recorded: completely abolishes inhibition | – | – | – |
| COc1ccc(C(=O)NCCc2c(C)[nH]c3ccccc23)c(F)c1 [Compound 4, 2-fluoro-4-methoxy-N-(2-(2-methyl-1H-indol-3-yl)ethyl)benzamide] | – | 19 ± 6 µM | nearly double | fivefold |
| Cc1[nH]c2ccc(Cl)cc2c1CCNC(=O)c1ccccc1F [Compound 3, N-(2-(5-chloro-2-methyl-1H-indol-3-yl)ethyl)-2-fluorobenzamide] | – | 18 ± 5 µM | nearly double; also recorded: only slightly | – |
| Cc1[nH]c2ccccc2c1CCNC(=O)c1ccc(Cl)cc1 [Compound 7, 4-chloro-N-(2-(2-methyl-1H-indol-3-yl)ethyl)benzamide] | greatly reduced or no inhibition | 181 ± 85 µM | 15-20 fold | – |

Second part, the molecule after the results:

| inhibition of Arp2/3 complex (in words) | IC50 | increase in IC50 relative to 1 | IC50 relative to 2 (higher IC50 than 2) | Compound |
| --- | --- | --- | --- | --- |
| – | 32 ± 18 µM | approximately 3 fold | – | Cc1[nH]c2ccccc2c1CCNC(=O)c1ccc(Cl)cc1F [Compound 6, 4-chloro-2-fluoro-N-(2-(2-methyl-1H-indol-3-yl)ethyl)benzamide] |
| – | 4 ± 1 µM | – | – | Cc1[nH]c2ccccc2c1CCNC(=O)c1ccc(O)cc1F [Compound 2, 2-fluoro-4-hydroxy-N-(2-(2-methyl-1H-indol-3-yl)ethyl)benzamide] |
